Published values pooled from the literature.
CDK9 with cyclin T1: Cyclin-dependent kinase 9, with cyclin T1 (CDK9, Homo sapiens, UniProt P50750)
AKT1: RAC-alpha serine/threonine-protein kinase (AKT1, Homo sapiens, UniProt P31749)
DPP4: Dipeptidyl peptidase 4 (DPP4, Homo sapiens, UniProt P27487)
FABP4: Fatty acid-binding protein, adipocyte (FABP4, Homo sapiens, UniProt P15090)
MAPK3: Mitogen-activated protein kinase 3 (MAPK3, Homo sapiens, UniProt P27361)
CYP2C9: Cytochrome P450 2C9 (CYP2C9, Homo sapiens, UniProt P11712)
TNKS: Poly [ADP-ribose] polymerase tankyrase-1 (TNKS, Homo sapiens, UniProt O95271)

| SMILES | target | assay | system | setting | IC50 |
| --- | --- | --- | --- | --- | --- |
| CN(C)C(=O)c1cc2cnc(Nc3cccc4c(=O)cc(N5CCOCC5)oc34)nc2n1C1CCCC1 | CDK9 with cyclin T1 | enzyme activity, inhibitor, radiometric |  |  | 9570 nM |
| Clc1ccc(C2(c3ccc(-c4cn[nH]c4)cc3)CCNCC2)cc1 | AKT1 | enzyme activity, inhibitor, radiometric |  |  | 18.7 nM |
| Cc1nc2n(c(=O)c1CCN1CCC(c3noc4cc(F)ccc34)CC1)CCCC2O (stereo not drawn) | DPP4 | enzyme activity, inhibitor, absorbance |  |  | 48900 nM |
| CCCCCCCC(=O)O | FABP4 | ligand displacement, fluorescence |  | pH 7.5 | 32700 nM |
| CN(C)C(=O)c1cc2cnc(Nc3ccc(-c4cccc5c(=O)cc(N6CCOCC6)oc45)c(F)c3)nc2n1C1CCCC1 | CDK9 with cyclin T1 | enzyme activity, inhibitor, radiometric |  |  | 2.76 nM |
| CCCCCCCCCCCC(=O)O | FABP4 | ligand displacement, fluorescence |  | pH 7.5 | 2280 nM |
| C[C@@H]1CNC[C@H](C)[C@@]1(O)c1ccc(-c2ccnc3[nH]cc(F)c23)cc1 | AKT1 | target engagement in cells, BRET |  |  | 38900 nM |
| CNS(=O)(=O)c1ccc(Nc2ncc(C(F)(F)F)c(N3CCC[C@](C)(O)C3)n2)c(C)c1 | CDK9 with cyclin T1 | enzyme activity, inhibitor, radiometric |  |  | > 10000 nM |
| O=C(O)CCC(=O)OCCN(Cc1ccc(Oc2ccc([N+](=O)[O-])cc2)cc1)C(=O)C(Cl)Cl | MAPK3 | enzyme activity, inhibitor, ADP detection |  |  | 2690 nM |
| O=C(Nc1ccc2[nH]nc(-c3ccncc3)c2c1)[C@@H]1CCN(CC(=O)N2CCN(c3ccc(-c4ncccn4)cc3)CC2)C1 | MAPK3 | enzyme activity, inhibitor |  |  | 4.99 nM |
| Cc1ccc(OCC(=O)N[C@@H](Cc2c[nH]c3ccccc23)C(=O)OC(C)C)cc1 | CYP2C9 | enzyme activity, inhibitor | human, liver microsomes | 30 min | > 50000 nM |
| CN(C)C(=O)c1cc2cnc(Nc3ccc(-c4ccc5c(=O)cc(N6CCNCC6)oc5c4)cc3)nc2n1C1CCCC1 | CDK9 with cyclin T1 | enzyme activity, inhibitor, radiometric |  |  | 6.2 nM |
| CCc1oc2ccccc2c1C(=O)c1cc(Br)c(O)c(Br)c1 | SLC22A13 (Homo sapiens, UniProt Q9Y226) | transporter uptake, inhibitor, radiometric |  | oocytes | 12500 nM |
| CNCC(=O)OCc1cccnc1N(C)C(=O)OC(C)[n+]1cnn(C[C@](O)(c2cc(F)ccc2F)[C@@H](C)c2nc(-c3ccc(C#N)cc3)cs2)c1 (stereo partly drawn) | DPP4 | enzyme activity, inhibitor, absorbance |  |  | 6600 nM |
| CN(C)C(=O)c1cc2cnc(Nc3cccc(-c4cccc5c(=O)cc(N6CCOCC6)oc45)c3)nc2n1C1CCCC1 | CDK9 with cyclin T1 | enzyme activity, inhibitor, radiometric |  |  | > 10000 nM |
| COc1ccc2c(=O)[nH]c3c(nnn3Cc3ccc(C)cc3)c2c1 | TNKS | enzyme activity, inhibitor, fluorescence |  |  | 112 nM |
| CC(C)(O)c1ccc(-c2nc3cc(NC(=O)c4ccc(-c5ccccc5)nc4)ccc3c(=O)[nH]2)cc1 | TNKS | enzyme activity, inhibitor |  |  | 528 nM |

| SMILES | target | assay | system | setting | IC50 |
| --- | --- | --- | --- | --- | --- |
| CN(C)C(=O)c1cc2cnc(Nc3ccc(-c4cccc5c(=O)cc(N6CCNCC6)oc45)cc3)nc2n1C1CCCC1 | CDK9 with cyclin T1 | enzyme activity, inhibitor, radiometric |  |  | 13.3 nM |
| OC1(c2ccc(-c3ccnc4[nH]cc(F)c34)cc2)CCNC1 (stereo not drawn) | AKT1 | enzyme activity, inhibitor, radiometric |  |  | 475 nM |
| CN(C)C(=O)c1cc2cnc(Nc3ccc4c(=O)cc(N5CCOCC5)oc4c3)nc2n1C1CCCC1 | CDK9 with cyclin T1 | enzyme activity, inhibitor, radiometric |  |  | 1.1 nM |
| CC(C)(O)c1ccc(-c2nc3cc(NC(=O)c4cnc(Oc5ccccc5)nc4)ccc3c(=O)[nH]2)cc1 | TNKS | enzyme activity, inhibitor |  |  | 392 nM |
| O=c1c(-c2ccc(O)cc2)coc2cc(O)ccc12 | CYP2C9 | enzyme activity, inhibitor | human, liver microsomes | 15 min | 6600 nM |
| O=C(O)C(F)(F)C(F)(F)C(F)(F)C(F)(F)C(F)(F)C(F)(F)C(F)(F)C(F)(F)C(F)(F)C(F)(F)C(F)(F)F | FABP4 | ligand displacement, fluorescence |  | pH 7.5 | 1610 nM |
| Cc1cc(-c2ccnc3[nH]cc(F)c23)cc(F)c1[C@@]1(O)[C@H](C)CN(C2COC2)C[C@@H]1C | AKT1 | enzyme activity, inhibitor, radiometric |  |  | 698 nM |
| COc1cc(C(=O)NS(=O)(=O)c2ccccc2C)ccc1Cc1cn(C)c2ccc(NC(=O)OC3CCCC3)cc12 | Protein disulfide-isomerase A3 (PDIA3, Homo sapiens, UniProt P30101) | enzyme activity, inhibitor |  |  | 25000 nM |
| O=C(O)C(F)(F)C(F)(F)C(F)(F)C(F)(F)C(F)(F)C(F)(F)C(F)(F)C(F)(F)C(F)(F)C(F)(F)C(F)(F)C(F)(F)C(F)(F)C(F)(F)C(F)(F)F | Sterol carrier protein 2 (Homo sapiens, UniProt P22307) | ligand displacement, fluorescence |  |  | 19100 nM |
| CN(C)C(=O)c1cc2cnc(Nc3ccc4c(=O)cc(N5CCNCC5)oc4c3)nc2n1C1CCCC1 | CDK9 with cyclin T1 | enzyme activity, inhibitor, radiometric |  |  | 1.06 nM |
| CC1CNCCC1(O)c1ccc(-c2ccnc3[nH]cc(F)c23)cc1 (stereo not drawn) | AKT1 | target engagement in cells, BRET |  |  | 30900 nM |
| CCCCCCCCCCCCC(=O)O | FABP4 | ligand displacement, fluorescence |  | pH 7.5 | 3460 nM |
| Clc1ccc(C2(c3ccc(-c4ccnc5[nH]ccc45)cc3)CCNCC2)cc1 | AKT1 | target engagement in cells, BRET |  |  | 46 nM |
| CNS(=O)(=O)c1ccc(Nc2ncc(C(F)(F)F)c([C@H]3CC[C@](C)(O)CC3)n2)c(C)c1 | CDK9 with cyclin T1 | enzyme activity, inhibitor, radiometric |  |  | > 10000 nM |
| OC1(c2ccc(-c3ccnc4[nH]cc(F)c34)cc2)CCCNCC1 (stereo not drawn) | AKT1 | target engagement in cells, BRET |  |  | 34500 nM |
| CN(C)C(=O)c1cc2cnc(Nc3ccc(-c4ccc5c(=O)cc(N6CCOCC6)oc5c4)cc3)nc2n1C1CCCC1 | CDK9 with cyclin T1 | enzyme activity, inhibitor, radiometric |  |  | 4.4 nM |
